# INS promoter act: TRM-6 insulin promoter activation; TRM-6 cells, insulin promoter eGFP reporter, imaging; plate-scaled: unstimulated 0, stimulated control 100; activation, % at 2 µM; hit rate 0.81% among 130,000; AID 1296;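 active = activation at 2 µM above a set limit, confirmed on inspection of the cell images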;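 note: share of cells whose green reporter signal exceeds an intensity cutoff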
#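 Test system: human fetal islet-derived TRM-6 cells with tamoxifen-inducible insulin promoter–eGFP reporter; schedule: overnight tamoxifen, then two-day compound incubation at 37 °C; measured by: high-content imaging of fixed cells with Hoechst nuclear stain; evaluation: percent cells above green-intensity threshold, converted to percent activation versus plate controls; control set: stimulated and unstimulated wells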
# Active calls of the source: *. Many of the other results were omitted from the sample, so hits are more common in it than they were.
SMILES,INS promoter act
COCCNC(=O)COc1ccc(Br)cc1Cl,-7
O=C(Nc1cccc(Cl)c1)Nc1nnc(CSCCOc2ccc(Cl)cc2)s1,7
CCCCOC(=O)Nc1cc(C(=O)OC)ccc1C(=O)OC,-65
O=C(Nc1nc2c(F)cc(F)cc2s1)c1ccccn1,8
COC(=O)c1cn(-c2ccccc2)c(C)c1C(=O)OC,592*
CCN(CC)C(=O)C(Cc1ccccc1)N1C(=O)c2ccccc2C1=O (stereo not given),4
CCOC(=O)C1CCN(C(=O)/C=C/c2cccs2)CC1,-6
CCCCNC(=O)[C@H](Cc1c[nH]c2ccccc12)NC(=O)c1ccccc1Cl,109
O=C1/C(=C/c2ccco2)CCC1C1CCCC1 (stereo not given),-7
COc1ccc(C2OC(=O)c3ccccc3S2)cc1 (stereo not given),-7
O=C(Cc1ccccc1)Nc1ccc(CN2CCOCC2)cc1,6
COc1cc(/C=C(\C#N)c2ccccn2)ccc1OCC(=O)Nc1cccc(C(F)(F)F)c1,280*
CC(=O)Nc1nc(CCN2C(=O)c3ccccc3C2=O)cs1,8
O=C(c1ccc(NS(=O)(=O)c2cccs2)cc1)N1CCCCC1,-3
CCN1/C(=C/c2ccc3cccc(C)c3[n+]2CC)Sc2ccccc21,233*
O=C1NC(=S)S/C1=C/c1ccc(N2CCOCC2)o1,141
S=c1[nH]c(-c2ccc(Br)cc2)cn1CCc1ccccc1,0
CCCC(=O)Nc1ccc(N2CCN(C(=O)c3ccccc3C)CC2)cc1,444*
Cc1cc(=O)oc2cc(OC(=O)c3cncc(Br)c3)ccc12,0
CC(=O)Nc1ccccc1C(=O)C(=O)Nc1ccc(C(=O)N2CCOCC2)cc1,-4
Cc1cccc(-c2nnc(NC(=O)c3cccs3)s2)c1,2
COc1ccc(C2C3=C(CC(C)(C)CC3=O)OC(N)=C2[N+](=O)[O-])cc1 (stereo not given),7
O=C(Nc1cc(C(F)(F)F)ccc1N1CCOCC1)c1c(F)c(F)c(F)c(F)c1F,333
Cn1nnnc1SCC(=O)Nc1ccccn1,93*
Cc1nn(C/C(C#N)=N\O)c(C)[n+]1N,-9
SMILES,INS promoter act
COC(=O)c1ccc(CN2C(=O)NC3(CCCCC3C)C2=O)o1 (stereo not given),7
O=C(CCc1nc(-c2ccccc2)no1)Nc1cc(C(F)(F)F)ccc1Cl,-5
COc1ccc(N2C(=O)c3ccc(C(=O)OC(C)C)cc3C2=O)cc1,-64
COc1cccc(NC(=S)NNC(=O)Cn2nc(C(F)(F)F)cc2C)c1,8
N#CC1=C(N)C(C#N)(C#N)C(c2cccnc2)C2COCC=C12 (stereo not given),0
Cc1ccccc1N(CC(=O)O)S(C)(=O)=O,475*
CCN(CC)c1cnn(C/C(=N\OC)c2ccc(Cl)cc2)c(=O)c1Br,136
Clc1ccc(Nc2ncn[nH]2)c(Cl)c1,-66
CC1CCCC(C)N1C(=O)c1cc2ncc(CCCl)cn2n1 (stereo not given),0
Cc1cc(NCCO)nc(-n2nc(C)cc2C)n1,-79
N#Cc1cnn2c(N)c(-c3ccc(Cl)cc3)cnc12,9
COc1ccc(C2OC(=O)CC2C(=O)NCc2ccccc2Cl)cc1OC (stereo not given),-8
CCOc1ccccc1-n1c(SCC(N)=O)nnc1-c1ccccc1,154*
COc1ccccc1OCC(=O)Nc1ccc(N2CCCCC2)cc1,-9
CCCCN(CCCC)NC(=O)c1ccccc1,-7
Fc1ccc(Cc2nnc(-c3cccs3)o2)cc1,-62
CCCC(C)c1nnc(NC(=O)c2cc(C(=O)OC)cc([N+](=O)[O-])c2)s1 (stereo not given),-7
Cc1cc(C)c(C)c(OCC(=O)N2CCOCC2)c1,-3
O=C(Nc1cccc2c1CCCC2)c1cc([N+](=O)[O-])cc([N+](=O)[O-])c1,-7
COc1cccc(NC(=S)N(CCCN2CCOCC2)C(C)c2cc3cccc(OC)c3o2)c1 (stereo not given),259*
CCOC(=O)N1CCN(C2OC(=O)c3ccccc32)CC1 (stereo not given),459*
S=C(NCc1ccncc1)NC1CCCCC1,6
O=C(CN1CCN(c2cccc(Cl)c2)CC1)N1CCCC1,-7
CC1=NN(c2cccc(C(=O)O)c2)C(=O)/C1=C\C=C\c1ccco1,456*
O=C(Nc1ccccc1C(=O)NCCc1ccccc1)c1ccco1,0
SMILES,INS promoter act
CCN1C(=O)/C(=C\C=C2/C=CC=CN2CC)SC1=S,-3
Cc1ccccc1NC(=O)c1c(Cl)nc(C)c(Cl)c1C,156
CN(C(=O)COC(=O)c1ccc(S(=O)(=O)N2CCOCC2)cc1)C1CCCCC1,0
CCN1C(=O)c2cccc3c(S(=O)(=O)Nc4ccccc4OC)ccc1c23,109
O=C(CCC(=O)OCCCC(F)(F)C(F)(F)F)Nc1ccccc1,-9
Oc1cc2c(cc1CN1CCN(c3cccc(C(F)(F)F)c3)CC1)CCC2,82*
O=C(O)c1cc(S(=O)(=O)NCC2CCCO2)ccc1Cl (stereo not given),-9
Cc1ccc(N2CC(C(N)=O)CC2=O)cc1C (stereo not given),543*
CC(C)NC(=O)c1ccc(COCC(F)(F)C(F)F)cc1,80*
CC1=NN(c2ccccc2)C(=O)/C1=C\N1CC(C)OC(C)C1 (stereo not given),-3
Cc1cc(OCC(=O)N2CCCC2)cc(C)c1Cl,131
COc1ccc(-c2cnc(SCC(=O)Nc3ccc4c(c3)OCO4)n2Cc2ccco2)cc1,-6
C=C(C)CN(CC)C(=O)CSc1nc(O)cc(=O)n1C1CCCC1,0
O=C1c2ccccc2C(=O)N1CCC(=O)N1CCc2ccccc21,0
COc1ccc(NC(=O)COC(=O)c2ccco2)c([N+](=O)[O-])c1,-9
COc1ccc(-c2cnnc(N/N=C/C(C)=C/c3ccccc3)n2)cc1,6
CCOC(=O)C1=C(N)Oc2ccc3ccccc3c2C1c1cccnc1 (stereo not given),564*
CCn1nnc(-c2ccccc2NS(=O)(=O)c2ccc(S(=O)(=O)N(C)C3CCCCC3)cc2)n1,3
CCC(C)NC(=O)CSc1nnc(-c2cc(-c3cccs3)nc3ccccc23)o1 (stereo not given),-9
c1ccc(-c2nc(-c3ccncc3)no2)cc1,-80
O=C(O)C1CCCN(C(=O)NCc2ccccc2)C1 (stereo not given),5
Clc1ccc(CN2C3=NCCCN3c3ccccc32)cc1,136*
COc1ccc(C)cc1NC(=O)C(NC(=O)c1cc(OC)c(OC)c(OC)c1)C(C)C (stereo not given),433*
COCc1ccc(CN2CCc3c([nH]c4ccccc34)C2C(C)(C)C)o1 (stereo not given),231*
COc1ccc(/C=C2/C(=O)N(c3nc4ccccc4s3)N=C2CSc2ccc(Cl)cc2)cc1,-7
